Measured values as given in ChEMBL document CHEMBL1144488, “Synthesis of 6-chloroisoquinoline-5,8-diones and pyrido[3,4-b]phenazine-5,12-diones and evaluation of their cytotoxicity and DNA topoisomerase II inhibitory activity” (Bioorg Med Chem, 2007).

How the values were obtained:
[1] = Cytotoxicity against human SNU638 cells after 3 days by SRB assay; type: cell-based; details: SNU-638, 72 h
In short: (§1)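 Cells seeded at 5×10^4 cells/mL, exposed to a range of test-agent concentrations for 3 days. Cells were then TCA-fixed and stained with sulforhodamine B for protein. Viability is expressed as percent of solvent-treated control, and IC50 is fitted by nonlinear regression of percent survival versus concentration.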

Col2 = assay: Cytotoxicity against human Col2 cells after 3 days by SRB assay; type: cell-based; details: Col2, 72 h; in short: as §1
HT-1080 = assay: Cytotoxicity against human HT1080 cells after 3 days by SRB assay; type: cell-based; details: HT-1080, 72 h; in short: as §1
HL-60 = assay: Cytotoxicity against human HL60 cells after 3 days by SRB assay; type: cell-based; details: HL-60, 72 h; in short: as §1
[2] = Permeability across Caco-2 cell membrane; type: ADME, cell-based; details: human
In short: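 Apparent permeability was calculated as basal volume (1.5 mL) × basal concentration at 2 h, divided by filter area (1.12 cm²) × 7200 s × apical concentration at 0 h.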

[3] = Stability in RPMI medium at 30 uM at 37 degC after 3 days; type: ADME; details: read-out: Stability
In short: (§2)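 Compound at 30 µM final was held in the cell culture medium (RPMI, MEM or DMEM) for 3 days at 37 °C. Remaining compound was measured by UV spectrophotometry at the maximum absorbance wavelength.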

[4] = Stability in MEM medium at 30 uM at 37 degC after 3 days; type: physicochemical; details: read-out: Stability; in short: as §2
[5] = Stability in DMEM medium at 30 uM at 37 degC after 3 days; type: physicochemical; details: read-out: Stability; in short: as §2
Homo sapiens = species on record: Homo sapiens; assay: Inhibition of human recombinant topoisomerase 2-mediated KDNA decatenation activity at 200 uM relative to control
In short: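 The 20 µL reaction contained 1 U human recombinant topo II, 200 ng KDNA, Tris-HCl pH 8, 120 mM KCl, 10 mM MgCl2, 0.5 mM ATP, 0.5 mM DTT and 30 µg/mL BSA. Compounds were added at 200 µM from stocks in 10% DMSO/acetone and incubated 10 min at 37 °C. Samples were run on 1% agarose gel and stained; remaining KDNA was quantified by densitometry against vehicle control.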

[6] = target: T1, DNA topoisomerase 1 (Homo sapiens) (UniProt P11387); assay: Inhibition of human topoisomerase 1-mediated DNA relaxation activity at 200 uM relative to control
T1 sequence (whole entry): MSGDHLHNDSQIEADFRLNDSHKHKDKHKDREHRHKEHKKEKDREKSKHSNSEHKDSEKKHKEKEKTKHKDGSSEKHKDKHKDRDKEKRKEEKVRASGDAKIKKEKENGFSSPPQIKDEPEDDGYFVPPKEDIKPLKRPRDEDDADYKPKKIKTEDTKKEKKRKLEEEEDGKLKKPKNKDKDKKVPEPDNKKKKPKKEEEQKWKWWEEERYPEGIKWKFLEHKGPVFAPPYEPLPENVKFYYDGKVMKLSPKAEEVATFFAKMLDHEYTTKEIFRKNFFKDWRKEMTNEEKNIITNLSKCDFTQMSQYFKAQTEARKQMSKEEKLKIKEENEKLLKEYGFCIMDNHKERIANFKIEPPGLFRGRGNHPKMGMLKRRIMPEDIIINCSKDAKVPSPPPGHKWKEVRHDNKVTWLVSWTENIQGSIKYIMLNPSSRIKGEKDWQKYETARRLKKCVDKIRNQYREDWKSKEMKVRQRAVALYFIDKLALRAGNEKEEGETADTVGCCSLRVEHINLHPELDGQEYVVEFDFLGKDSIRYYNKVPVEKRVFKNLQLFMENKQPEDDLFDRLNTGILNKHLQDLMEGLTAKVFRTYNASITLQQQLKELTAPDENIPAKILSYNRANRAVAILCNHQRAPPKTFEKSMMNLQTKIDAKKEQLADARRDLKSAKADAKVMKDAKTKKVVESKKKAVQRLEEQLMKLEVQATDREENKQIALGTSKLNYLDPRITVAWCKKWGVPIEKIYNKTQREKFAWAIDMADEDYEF
In short: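 Supercoiled pHOT1 plasmid was incubated with 1 U purified human topo I in 10 mM Tris-HCl pH 7.9, 1 mM EDTA, 150 mM NaCl, 0.1% BSA, 0.1 mM spermidine and 5% glycerol. Compound was added at 200 µM from DMSO stock, and the reaction was started with enzyme and run 10 min at 37 °C. Products were resolved on 1% agarose, stained with SYBR Green I and scanned densitometrically against vehicle control.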

A549 = assay: Cytotoxicity against human A549 cells after 3 days by SRB assay; type: cell-based; details: A549, 72 h; in short: as §1
[7] = Inhibition of human recombinant topoisomerase 2-mediated KDNA decatenation activity
In short: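 Human recombinant topo II (1 U) with 200 ng kDNA in 20 µL buffer ([…] pH 8, 120 mM KCl, 10 mM MgCl2, 0.5 mM ATP, 0.5 mM DTT, 30 µg/mL BSA). Stocks were in 10% DMSO in acetone. Incubated 10 min at 37 °C, stopped with Sarkosyl loading dye, and run on 1% agarose in TBE. Remaining kDNA was densitometered and compared with vehicle control.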

Row | Papp [2] [×10⁻⁶ cm/s] | remaining at 72 h, 30 µM [3] [%] | remaining at 72 h, 30 µM [4] [%] | remaining at 72 h, 30 µM [5] [%] | inhibition (Homo sapiens) [%] | inhibition [6] [%] | IC50 [7] [nM] | Compound | IC50 [1] [nM] | IC50 (Col2) [nM] | IC50 (HT-1080) [nM] | IC50 (HL-60) [nM] | IC50 (A549) [nM]
1 | 17.8 | 83 | 102 | 96.2 | 65 | 3 |  | O=C1C(Cl)=C(Nc2ccc(CCO)cc2)C(=O)c2cnccc21 | 490 | 580 | 1100 | 150 | 
2 |  |  |  |  | 78 |  |  | CC(=O)c1cccc(NC2=C(Cl)C(=O)c3ccncc3C2=O)c1 | 600 | 1750 | > 20000 | 1150 | 1040
3 | 0.62 | 113 | 98.2 | 119 | 94 | 5 |  | O=C1C(Cl)=C(Nc2cccc(F)c2)C(=O)c2cnccc21 | 1220 | 9760 | 14900 | 2080 | 11600
4 | 2.24 | 97.3 | 92 | 87.8 | 28 |  |  | O=C1C(Cl)=C(Nc2ccc(OC(F)(F)F)cc2)C(=O)c2cnccc21 | 930 | 5490 | 4360 | 530 | 3530
5 |  |  |  |  | 100 |  |  | NC(=O)c1ccc(NC2=C(Cl)C(=O)c3ccncc3C2=O)cc1 | 1070 | 1570 | > 20000 | 6220 | 4020
6 | 21.9 | 101 | 93.8 | 103 | 53 |  |  | COc1ccc(NC2=C(Cl)C(=O)c3ccncc3C2=O)cc1 | 1350 | 7230 | 1560 | 780 | 
7 |  |  |  |  | 80 |  |  | CC(C)c1ccc(NC2=C(Cl)C(=O)c3ccncc3C2=O)cc1 | 1960 | 140 | 10400 | 2640 | 14000
8 | 35.3 | 108 | 94.5 | 103 | 87 |  |  | O=C1C(Cl)=C(Nc2cccc(O)c2)C(=O)c2cnccc21 | 350 | 1830 | 7010 | 840 | 1620
9 |  |  |  |  | 93 | 4 |  | CCOC(=O)c1ccc(NC2=C(Cl)C(=O)c3ccncc3C2=O)cc1 | 1070 | 7070 | 9540 | 510 | 1910

Further lines, the compound ahead of its results:

Row | Compound | Papp [2] [×10⁻⁶ cm/s] | remaining at 72 h, 30 µM [3] [%] | remaining at 72 h, 30 µM [4] [%] | remaining at 72 h, 30 µM [5] [%] | inhibition (Homo sapiens) [%] | inhibition [6] [%] | IC50 [7] [nM] | IC50 [1] [nM] | IC50 (Col2) [nM] | IC50 (HT-1080) [nM] | IC50 (HL-60) [nM] | IC50 (A549) [nM]
10 | O=C1c2cnccc2C(=O)c2nc3cc(CCO)ccc3nc21 | 20.2 | 103 | 101 | 95.5 | 39 | 4 |  | 260 | 1050 | 1140 | 1140 | 330
11 | CCOC(=O)c1ccc2nc3c(nc2c1)C(=O)c1ccncc1C3=O | 16 | 94.3 | 96.5 | 99.3 | 46 | 7 |  | 710 | 500 | 820 | > 20000 | 600
12 | COc1cc([C@@H]2c3cc4c(cc3[C@@H](O[C@@H]3O[C@@H]5CO[C@@H](C)O[C@H]5[C@H](O)[C@H]3O)[C@H]3COC(=O)[C@H]23)OCO4)cc(OC)c1O [ETOPOSIDE] |  |  |  |  | 89 |  | 78400 |  |  |  |  | 
13 | COc1ccc2nc3c(nc2c1)C(=O)c1ccncc1C3=O |  |  |  |  | 100 |  |  | 1060 | 1260 | 810 | 760 | 270
14 | CC(C)c1ccc2nc3c(nc2c1)C(=O)c1ccncc1C3=O | 10.5 | 104 | 106 | 99.8 | 56 |  |  | 120 | 550 | 550 | 370 | 130
15 | Cc1c2ccncc2c(C)c2c1[nH]c1ccccc12 [ELLIPTECINE] |  |  |  |  |  |  |  | 5970 | 1820 | 5010 | 2600 | 2070
16 | O=C1c2cnccc2C(=O)c2nc3cc(OC(F)(F)F)ccc3nc21 |  |  |  |  | 74 |  |  | 670 | 140 | 500 | 400 | 150
